Most compounds without a hit are left out; they make up all but 1.7% or so of the library.
STEP inh: STEP phosphatase inhibitors, primary screen, biochemical, fluorescence intensity, uHTS. Tyrosine-protein phosphatase non-receptor type 5 (Homo sapiens), P54829. recombinant STEP, OMFP fluorogenic substrate. AID 588621, 2011. actives 0.25% (n = 360,000). inhibition, % at 20 µM;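 active = inhibition at 20 µM, scaled per plate between control wells, above about 37%, limit read from the data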;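 note: 0% = DMSO with enzyme and substrate and 100% = substrate only without enzyme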
Target sequence (P54829 whole entry, looked up): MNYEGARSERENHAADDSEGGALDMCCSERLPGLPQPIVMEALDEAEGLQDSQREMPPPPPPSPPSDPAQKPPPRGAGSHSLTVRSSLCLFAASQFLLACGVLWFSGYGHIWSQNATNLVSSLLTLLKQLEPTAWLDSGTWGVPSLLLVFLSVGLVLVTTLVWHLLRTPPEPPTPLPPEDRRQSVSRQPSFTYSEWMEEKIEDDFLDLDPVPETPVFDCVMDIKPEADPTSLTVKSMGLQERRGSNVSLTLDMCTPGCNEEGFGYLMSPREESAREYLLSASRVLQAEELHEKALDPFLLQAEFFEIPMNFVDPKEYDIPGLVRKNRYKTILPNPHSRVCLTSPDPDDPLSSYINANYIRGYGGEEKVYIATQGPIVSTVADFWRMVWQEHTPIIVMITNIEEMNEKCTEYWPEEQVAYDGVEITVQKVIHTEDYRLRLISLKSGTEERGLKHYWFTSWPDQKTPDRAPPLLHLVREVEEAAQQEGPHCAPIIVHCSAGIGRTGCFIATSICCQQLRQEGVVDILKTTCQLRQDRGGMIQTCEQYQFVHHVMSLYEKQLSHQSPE
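Assay system: isolated STEP enzyme. Buffer or medium: pH 6.0 Bis-Tris with DTT and Tween 20. Also added: fluorogenic phosphatase substrate OMFP at 25 µM final. Dosing: 20 µM, 1% DMSO. Timing: 20 min reaction, room temperature, in the dark. Measured by: fluorescence intensity, excitation 480 nm, emission 540 nm. Evaluation: normalized % inhibition.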
LMPTP block: LMPTP phosphatase inhibitors, primary screen, biochemical, fluorescence intensity, uHTS. actives 0.22% (n = 360,000). inhibition, % at 20 µM. recombinant LMPTP-A, OMFP fluorogenic substrate. AID 651560, 2012. Low molecular weight phosphotyrosine protein phosphatase (Homo sapiens), P24666;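 active = compounds that cut the enzyme signal by at least half of the control window in the single-dose screen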;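 note: plate controls were DMSO wells with enzyme plus substrate for no effect and substrate without enzyme for full effect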
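Assay system: LMPTP-A phosphatase enzyme | Input: 0.625 nM enzyme | Also added: Fluorogenic phosphatase substrate OMFP at 400 µM final | Compound dosing: One test concentration per compound, 20 µM, with 3% DMSO overall | Schedule: 50 min enzyme reaction at room temperature, protected from light | Signal: Fluorescence intensity | Benchmarks: no-enzyme and uninhibited controls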
DNMT1 block: human DNMT1 methyltransferase inhibitors, primary screen, biochemical, molecular beacon, fluorescence, HinP1I cleavage, uHTS. inhibition (reported as % activation of signal), % at 10 µM. actives 0.83% (n = 360,000). DNA (cytosine-5)-methyltransferase 1 (Homo sapiens), P26358; in the data active = inhibition above about 50%
Scp-1 inhibitor: Scp-1 phosphatase inhibitors, primary screen, biochemical, colorimetric, uHTS; Carboxy-terminal domain RNA polymerase II polypeptide A small phosphatase 1 (Homo …; Recombinant Scp1, phosphopeptide, malachite green phosphate absorbance; actives 0.88% (n = 340,000); inhibition, % at 20 µM;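 active = inhibition above about 50% at 20 µM, limit read from the data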;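 note: plate controls were DMSO wells with enzyme for no effect and wells lacking enzyme for full effect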
Target sequence (Q9GZU7 76-261 limits assumed): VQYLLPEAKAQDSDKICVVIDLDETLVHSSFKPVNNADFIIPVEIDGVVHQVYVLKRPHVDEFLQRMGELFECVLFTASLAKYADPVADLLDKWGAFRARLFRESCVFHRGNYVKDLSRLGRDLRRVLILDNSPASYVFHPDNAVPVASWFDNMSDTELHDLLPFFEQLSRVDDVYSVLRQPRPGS
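Test system: SCP-1 catalytic domain; Buffer or medium: Acidic Tris acetate buffer with magnesium and detergent; Also added: Phosphorylated 17-residue peptide substrate; Compound: single 20 µM dose, 1% DMSO; Schedule: enzyme reaction 45 min at room temperature, colour 5 min, stabilisation 30 min; Signal: Phosphate-binding colour reagent, absorbance read at 630 nm.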
SUMO1 PPI mod: modulators of SUMO1 protein-protein interactions, primary screen, biochemical, uHTS | SUMO1 binding to a labelled peptide, TR-FRET, 1 h | AID 602429, 2012 | Small ubiquitin-related modifier 1 (Homo sapiens), P63165 | inhibition, % at 20 µM | actives 0.33% (n = 360,000); in the data active = inhibition above about 37%
Scp1 confirm: Scp-1 phosphatase inhibitors, retest, confirmation, biochemical, colorimetric, single concentration. shares compounds with Scp-1 inhibitor. recombinant SCP-1 catalytic domain, phosphate release, malachite green absorbance. inhibition, % at 20 µM. actives 61% (n = 2,500). AID 540281, 2011;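 note: plate controls were DMSO with enzyme for no effect and buffer wells lacking enzyme for full effect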
Scp-1 MG ctr: colorimetric readout interference by compounds, confirmation, artefact control for Scp-1 inhibitor project, biochemical, single concentration; apparent inhibition (interference), % at 20 µM; shares compounds with Scp-1 inhibitor; Colorimetric interference counterscreen, malachite green absorbance 630 nm; 2,500 tested, under 10 active;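 note: compounds added after enzyme reaction finished so only phosphate colour detection is probed; plate controls were DMSO wells with completed Scp-1 reaction for no effect and substrate wells lacking enzyme for full effect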
Scp1 DSF: Scp-1 binding by thermal shift, confirmation, orthogonal assay for Scp-1 inhibitor project, biophysical, differential scanning fluorimetry | shares compounds with Scp-1 inhibitor | Recombinant SCP1, Sypro Orange thermal shift Tm | actives 25% (n = 1,500) | thermal shift relative to vanadate control, % at 40 µM | AID 540329, 2011;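 active = substances whose mean melting-temperature shift, as a percentage of the reference inhibitor's shift, reaches about 5.3%, limit read from the data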;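 note: 0% = Tm of DMSO wells and 100% = Tm with sodium orthovanadate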
* hit, by the source's call; / = no result given.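 Rule for the calls, unless noted: active = inhibition of at least 30% at 20 µM; inactive = the rest.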

SMILES	STEP inh	LMPTP block	DNMT1 block	Scp-1 inhibitor	SUMO1 PPI mod	Scp1 confirm	Scp-1 MG ctr	Scp1 DSF
COc1ccc(NC(=O)c2ccc3c(c2)CCN3S(=O)(=O)c2ccccc2)c(OC)c1	-0.8	3.4	-1.4	60.5*	0.8	-30.4	-32.1	/
Cc1nnc(SCC(=O)NC(=O)Nc2ccc3c(c2)OCCO3)s1	-1.8	-1.6	0.6	1.8	0.9	/	/	/
O=C(COC(=O)/C=C/c1ccccc1)NC(=O)NCc1ccccc1	1.9	-0.4	-1.5	-2.2	5.0	/	/	/
CCn1nccc1NC(=O)c1ccc2sc([C@@H]3O[C@H](CO)[C@H](O)[C@H](O)[C@H]3O)nc2c1	0.5	-0.4	-0.4	/	0.8	/	/	/
COc1ccc(C)cc1NC(=O)CCCN1C(=O)C2CC=CCC2C1=O (centres undefined)	-0.1	0.7	-0.2	-1.6	-1.8	/	/	/
COc1ccc2c(c1)c(=O)oc1c(C)c(OC(C)C(=O)N[C@@H](Cc3c[nH]c4ccc(O)cc34)C(=O)O)ccc12 (some centres undefined)	-0.8	3.3	12.2	58.2*	27.0	42.7*	-23.0	9.6*
COc1ccc(C(C)=O)cc1Cn1c(C)c(C(=O)NCc2ccc3c(c2)OCO3)sc1=O	4.0	-0.5	0.7	/	2.3	/	/	/
COC(=O)c1ccccc1NC(=O)[C@@H]1CCC(=O)N1C1OC(=O)c2c1ccc(OC)c2OC (some centres undefined)	0.8	-0.1	-4.5	-4.0	-2.9	/	/	/
O=C(O)C1(S(=O)(=O)CCC(F)=C(F)F)CC1	0.0	-1.1	1.0	98.0*	-6.2	-5.9	-6.5	/
CC(NC(=O)CN(c1ccc(F)cc1)S(C)(=O)=O)c1ccccc1 (centres undefined)	1.3	-0.8	0.3	-6.0	-3.2	/	/	/
CCC(c1nnc(SCc2nc3ccccc3s2)n1Cc1ccccc1)N(C)C (centres undefined)	2.3	1.3	-4.8	-6.2	-0.6	/	/	/
CCC(C)C1Nc2ccc(C(=O)NCc3ccc4c(c3)OCO4)cc2NC1=O (centres undefined)	0.0	0.0	-0.3	-6.4	-8.9	-4.4	-5.4	/
O=C(N/N=C/c1ccc(Cl)cc1)c1cc2c(s1)-c1ccccc1CC2	-3.3	24.4	33.3	100.8*	2.9	63.5*	-14.8	-18.5
COc1cc(/C=C/c2cc[n+](C)cc2)ccc1OCC(=O)Nc1ccccc1	-0.3	-2.4	-4.8	77.3*	-55.7	89.0*	-6.0	-16.5
CCCc1n(CC(O)COCC2CC=CCC2)c2ccccc2[n+]1C (centres undefined)	-1.4	-1.0	-2.7	66.8*	-3.3	10.1	-6.0	/
CC1O[C@@H](OC2C(COC3OC(CO)C(O)[C@H](O)C3O)OC(OC3CC[C@]4(C)C(CC[C@@]5(C)[C@@H]4CC=C4[C@@H]6CC(C)(C)CC[C@]6(CO)C(O)C[C@]45C)C3(C)C)C(O)C2O)C(O)C(O)C1O (some centres undefined)	3.2	8.1	-1.3	54.8*	9.9	24.6	-8.7	/
CC(=O)OCC[n+]1c(C)n(-c2ccccc2)c2ccc(Cl)cc21	-0.7	-2.0	1.7	89.7*	-2.5	-8.7	-13.1	/
CCc1cccc(C)c1NC(=O)CCCN1C(=O)CN(C)C1=O	-2.5	-1.5	17.6	-1.7	0.0	-10.9	-12.6	/
COc1ccccc1N1CCN(C2CCCN(C(=O)c3cc(C(C)C)on3)C2)CC1 (centres undefined)	0.4	2.1	3.5	/	-5.0	/	/	/
O=C(O)c1ccc(COc2ccccc2C=C2C(=O)c3ccccc3C2=O)cc1	4.5	0.5	0.3	68.5*	19.2	69.1*	-14.0	8.2*
O=C(CCCCCCCCC(=O)N/N=C/c1ccco1)N/N=C/c1ccco1	2.5	-0.5	8.8	50.8*	0.8	67.8*	-11.5	-7.3
O=C(COC(=O)c1ccc(S(=O)(=O)NCc2ccco2)cc1)NCc1ccccc1	4.9	2.7	18.9	25.3	5.0	/	/	/
Cc1ccc(/C=N/Nc2cc(C)nc(NCc3ccccc3)n2)cc1	10.8	8.5	-8.1	-11.4	0.0	/	/	/
COc1ccccc1-c1csc(C(O)(c2ccccc2)C(F)(F)F)n1 (centres undefined)	-2.6	3.4	-8.3	/	-0.8	/	/	/
CC1C[N+](=C2C=C(N3CCOCC3)CC(C)(C)C2)CC(C)O1 (centres undefined)	-0.7	-0.9	12.2	102.9*	-3.7	91.5*	-3.8	-15.7
SMILES	STEP inh	LMPTP block	DNMT1 block	Scp-1 inhibitor	SUMO1 PPI mod	Scp1 confirm	Scp-1 MG ctr	Scp1 DSF
Cn1nc2c(c1C(=O)O)CCCC2	-6.1	-0.3	41.4	60.4*	1.3	67.3*	0.6	-4.8
Cc1ccc(NC(=O)c2noc3c2CCc2ccccc2-3)cc1	-0.9	1.3	0.0	55.7*	-3.5	-16.3	-15.3	/
CCOc1cc(S(=O)(=O)Nc2cc(C)cc(C)c2)ccc1Cl	1.7	3.0	-13.8	66.3*	0.7	-21.9	-16.1	/
CCn1c(=O)c(NC(=O)c2ccccc2)c2n(c1=S)CCCCC2	-5.1	-2.3	1.3	60.9*	1.9	40.3*	-13.9	-13.4
O=c1[nH]c2cc(O)ccc2c2ccccc12	-2.0	-0.6	1.1	/	6.9	/	/	/
Cc1cc(N=NC(=O)c2ccccc2O)c2ccccc2c1O	96.7*	29.0	-3.2	95.3*	1.2	79.2*	-11.4	12.0*
Nc1ccc(C(=O)Nc2ccc3c(O)cc(S(=O)(=O)O)cc3c2)cc1	3.3	21.4	11.6	52.8*	19.8	45.9*	-16.9	10.9*
COc1ccc(/C=N/NC(=O)CCCOc2ccc(Cl)cc2Cl)cc1[N+](=O)[O-]	1.3	3.5	-15.3	-4.4	-1.7	/	/	/
